Measurements reported in ChEMBL document CHEMBL2434944, “Novel acetamidothiazole derivatives: synthesis and in vitro anticancer evaluation” (Eur J Med Chem, 2013).

Columns and labels:
OVCAR-8 = assay: Growth inhibition of human OVCAR8 cells assessed as cell growth at 10^-5 M after 48 hrs by sulforhodamine B assay relative to control; assay type: functional; settings: OVCAR-8, 48 h, read-out: Activity
How it was run: (§1)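 NCI-60 single-dose screen at 10^-5 M. Cells grown in RPMI 1640 with 5% FBS and 2 mM L-glutamine, plated at 5,000–40,000 cells/well according to doubling time, and preincubated 24 h at 37°C, 5% CO2. Compound dissolved in DMSO and added. Exposure 48 h. Adherent cells fixed with cold TCA (10% final), suspension cells with 16% final TCA. Read-out is 0.4% SRB staining, dye solubilised in 10 mM Tris, absorbance at 515 nm. Percent growth is calculated against the time-zero plate and untreated control.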

UACC-257 = assay: Growth inhibition of human UACC257 cells assessed as cell growth at 10^-5 M after 48 hrs by sulforhodamine B assay relative to control; assay type: functional; settings: UACC-257, 48 h, read-out: Activity
How it was run: (§2)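 NCI-60 single-dose screen, 10^-5 M final. Cells grown in RPMI 1640 with 5% FBS and 2 mM L-glutamine, seeded at 5,000–40,000 cells/well by doubling time. Preincubated 24 h at 37°C, 5% CO2. Compound in DMSO, diluted in medium with gentamicin, then 48 h exposure. Fixed with cold TCA, SRB stained, A515 read. Percent growth vs untreated control, time-zero plate corrected.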

SK-MEL-28 = assay: Growth inhibition of human SK-MEL-28 cells assessed as cell growth at 10^-5 M after 48 hrs by sulforhodamine B assay relative to control; assay type: functional; settings: SK-MEL-28, 48 h, read-out: Activity; how it was run: as §1
SK-MEL-2 = assay: Growth inhibition of human SK-MEL-2 cells assessed as cell growth at 10^-5 M after 48 hrs by sulforhodamine B assay relative to control; assay type: functional; settings: SK-MEL-2, 48 h, read-out: Activity; how it was run: as §1
MDA-MB-435 = assay: Growth inhibition of human MDA-MB-435 cells assessed as cell growth at 10^-5 M after 48 hrs by sulforhodamine B assay relative to control; assay type: functional; settings: MDA-MB-435, 48 h, read-out: Activity; how it was run: as §1
M14 = assay: Growth inhibition of human M14 cells assessed as cell growth at 10^-5 M after 48 hrs by sulforhodamine B assay relative to control; assay type: functional; settings: M14, 48 h, read-out: Activity; how it was run: as §1
LOX IMVI = assay: Growth inhibition of human LOXIMVI cells assessed as cell growth at 10^-5 M after 48 hrs by sulforhodamine B assay relative to control; assay type: functional; settings: read-out: Activity; how it was run: as §1
SNB-19 = assay: Growth inhibition of human SNB19 cells assessed as cell growth at 10^-5 M after 48 hrs by sulforhodamine B assay relative to control; assay type: functional; settings: SNB-19, 48 h, read-out: Activity; how it was run: as §1
SW-620 = assay: Growth inhibition of human SW620 cells assessed as cell growth at 10^-5 M after 48 hrs by sulforhodamine B assay relative to control; assay type: functional; settings: SW-620, 48 h, read-out: Activity; how it was run: as §2
KM12 = assay: Growth inhibition of human KM12 cells assessed as cell growth at 10^-5 M after 48 hrs by sulforhodamine B assay relative to control; assay type: functional; settings: KM12, 48 h, read-out: Activity; how it was run: as §1
HT-29 = assay: Growth inhibition of human HT-29 cells assessed as cell growth at 10^-5 M after 48 hrs by sulforhodamine B assay relative to control; assay type: functional; settings: HT-29, 48 h, read-out: Activity; how it was run: as §1
NCI-H226 = assay: Growth inhibition of human NCI-H226 cells assessed as cell growth at 10^-5 M after 48 hrs by sulforhodamine B assay relative to control; assay type: functional; settings: NCI-H226, 48 h, read-out: Activity; how it was run: as §1
HOP-92 = assay: Growth inhibition of human HOP92 cells assessed as cell growth at 10^-5 M after 48 hrs by sulforhodamine B assay relative to control; assay type: functional; settings: HOP-92, 48 h, read-out: Activity; how it was run: as §1
RPMI-8226 = assay: Growth inhibition of human RPMI8226 cells assessed as cell growth at 10^-5 M after 48 hrs by sulforhodamine B assay relative to control; assay type: functional; settings: RPMI-8226, 48 h, read-out: Activity; how it was run: as §1
[1] = target: T1, Leukotriene A-4 hydrolase (Homo sapiens, UniProt P09960); assay: Inhibition of human leukotriene A-4 hydrolase
T1 sequence (P09960 whole entry): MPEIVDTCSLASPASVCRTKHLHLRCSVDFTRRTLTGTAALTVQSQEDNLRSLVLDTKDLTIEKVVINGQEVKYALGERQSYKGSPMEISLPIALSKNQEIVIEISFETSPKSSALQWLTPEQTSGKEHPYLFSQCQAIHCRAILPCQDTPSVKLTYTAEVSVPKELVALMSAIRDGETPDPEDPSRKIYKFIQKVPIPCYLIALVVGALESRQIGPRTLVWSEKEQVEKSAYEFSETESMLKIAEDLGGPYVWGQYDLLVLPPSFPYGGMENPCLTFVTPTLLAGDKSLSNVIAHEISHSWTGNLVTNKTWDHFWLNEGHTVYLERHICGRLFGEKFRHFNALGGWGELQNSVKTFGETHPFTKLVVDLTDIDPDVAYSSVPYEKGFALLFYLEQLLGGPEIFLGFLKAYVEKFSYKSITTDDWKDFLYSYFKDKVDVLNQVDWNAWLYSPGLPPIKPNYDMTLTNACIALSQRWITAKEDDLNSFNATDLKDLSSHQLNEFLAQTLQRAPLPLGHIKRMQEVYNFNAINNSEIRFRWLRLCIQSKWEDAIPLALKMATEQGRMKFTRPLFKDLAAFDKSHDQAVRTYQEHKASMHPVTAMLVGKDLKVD

[2] = target: Proto-oncogene tyrosine-protein kinase Src (Homo sapiens, UniProt P12931); assay: Inhibition of human SRC
[3] = target: Mitogen-activated protein kinase 1 (Homo sapiens, UniProt P28482); assay: Inhibition of human MAPK1
Cathepsin K = target: T2, Cathepsin K (Homo sapiens, UniProt P43235); assay: Inhibition of human cathepsin K
T2 sequence (P43235 whole entry): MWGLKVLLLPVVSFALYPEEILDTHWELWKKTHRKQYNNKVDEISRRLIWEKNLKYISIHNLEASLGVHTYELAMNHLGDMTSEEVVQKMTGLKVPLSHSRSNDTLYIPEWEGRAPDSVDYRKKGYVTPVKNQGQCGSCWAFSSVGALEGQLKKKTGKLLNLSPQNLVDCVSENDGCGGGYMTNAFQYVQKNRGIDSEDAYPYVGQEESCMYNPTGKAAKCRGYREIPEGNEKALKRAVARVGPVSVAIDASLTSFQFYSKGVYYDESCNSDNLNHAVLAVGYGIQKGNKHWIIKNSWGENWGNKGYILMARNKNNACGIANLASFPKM

T47D = assay: Growth inhibition of human T47D cells assessed as cell growth at 10^-5 M after 48 hrs by sulforhodamine B assay relative to control; assay type: functional; settings: read-out: Activity; how it was run: as §2
[4] = Growth inhibition of human Hs 578T cells assessed as cell growth at 10^-5 M after 48 hrs by sulforhodamine B assay relative to control; assay type: functional; settings: read-out: Activity; how it was run: as §1
TK-10 = assay: Growth inhibition of human TK10 cells assessed as cell growth at 10^-5 M after 48 hrs by sulforhodamine B assay relative to control; assay type: functional; settings: TK-10, 48 h, read-out: Activity; how it was run: as §2

Sequence of Mitogen-activated protein kinase 1 (P28482 whole entry): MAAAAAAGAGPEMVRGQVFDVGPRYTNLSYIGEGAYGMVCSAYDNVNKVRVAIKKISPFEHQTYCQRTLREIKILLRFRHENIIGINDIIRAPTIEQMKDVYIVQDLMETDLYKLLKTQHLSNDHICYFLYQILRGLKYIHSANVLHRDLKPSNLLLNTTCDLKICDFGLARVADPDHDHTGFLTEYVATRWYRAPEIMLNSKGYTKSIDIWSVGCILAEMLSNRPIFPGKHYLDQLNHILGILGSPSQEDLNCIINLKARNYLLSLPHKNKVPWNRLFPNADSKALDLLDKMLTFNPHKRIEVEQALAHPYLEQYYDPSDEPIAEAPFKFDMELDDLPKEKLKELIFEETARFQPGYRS
Sequence of Proto-oncogene tyrosine-protein kinase Src (P12931 2-536 limits assumed): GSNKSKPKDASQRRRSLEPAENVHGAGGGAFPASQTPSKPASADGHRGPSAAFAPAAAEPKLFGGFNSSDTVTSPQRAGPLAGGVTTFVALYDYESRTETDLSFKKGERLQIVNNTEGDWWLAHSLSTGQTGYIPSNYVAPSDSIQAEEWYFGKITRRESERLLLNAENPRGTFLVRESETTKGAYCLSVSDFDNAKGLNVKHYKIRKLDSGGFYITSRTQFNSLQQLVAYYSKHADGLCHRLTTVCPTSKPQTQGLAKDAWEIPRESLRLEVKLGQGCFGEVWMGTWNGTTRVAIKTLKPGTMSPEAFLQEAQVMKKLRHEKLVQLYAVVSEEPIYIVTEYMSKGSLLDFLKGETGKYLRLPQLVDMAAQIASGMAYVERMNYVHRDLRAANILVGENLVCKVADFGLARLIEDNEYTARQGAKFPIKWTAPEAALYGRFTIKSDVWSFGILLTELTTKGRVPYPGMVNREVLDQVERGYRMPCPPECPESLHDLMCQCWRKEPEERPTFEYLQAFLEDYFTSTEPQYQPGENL

SMILES | growth at 10 µM (OVCAR-8) [%] | growth at 10 µM (UACC-257) [%] | growth at 10 µM (SK-MEL-28) [%] | growth at 10 µM (SK-MEL-2) [%] | growth at 10 µM (MDA-MB-435) [%] | growth at 10 µM (M14) [%] | growth at 10 µM (LOX IMVI) [%] | growth at 10 µM (SNB-19) [%] | growth at 10 µM (SW-620) [%] | growth at 10 µM (KM12) [%] | growth at 10 µM (HT-29) [%] | growth at 10 µM (NCI-H226) [%] | growth at 10 µM (HOP-92) [%] | growth at 10 µM (RPMI-8226) [%] | Ki [1] [nM] | Ki [2] [µM] | Ki [3] [µM] | Ki (Cathepsin K) [µM] | growth at 10 µM (T47D) [%] | growth at 10 µM [4] [%] | also measured
Cc1ccc(-c2csc(=N)n2CC(=O)N2CCN(c3ccccc3)CC2)cc1 | 92.9 | 106 | 100 | 117 | 92.2 | 108 | 96.8 | 96.6 | 105 | 104 | 111 | 97.2 | 69.2 | 92.4 | 4290 | 13.5 | 2.09 | 10.8 | 78 | 88.2 | growth at 10 µM (TK-10): 140%
N=c1scc(-c2ccccc2)n1CC(=O)N1CCN(c2ccccc2)CC1 | 94.7 | 108 | 98.8 | 104 | 96.5 | 101 | 90.7 | 98.6 | 101 | 104 | 106 | 93.7 | 59 | 92.1 | 643 | 14.1 | 1.73 | 11.6 | 91.2 | 96.5 | growth at 10 µM (TK-10): 127%
CN1CCN(C(=O)Cn2c(-c3ccccc3)csc2=N)CC1 | 92.9 | 106 | 100 | 118 | 104 | 94.2 | 87.3 | 93.7 | 96.1 | 102 | 83.8 | 85.2 | 73.8 | 92.5 | 629 | 7.91 | 4.89 | 6.22 | 78 | 88.2 | growth at 10 µM (TK-10): 140%
CN1CCN(C(=O)Cn2c(-c3ccc(Cl)cc3)csc2=N)CC1 | 96.8 | 104 | 107 | 102 | 92.2 | 98.9 | 96.8 | 92.7 | 102 | 98.7 | 96 | 95.9 | 77.6 | 79.1 | 172 | 3.23 | 8.84 | 4.58 | 78.4 | 106 | growth at 10 µM (TK-10): 85.7%
